# From ChEMBL document CHEMBL1131231, “New azole antifungals. 2. Synthesis and antifungal activity of heterocyclecarboxamide derivatives of 3-amino-2-aryl-1-azolyl-2-butanol” (1998)
# Experiments:
# Format in all cases: functional
# [1] = The compound was tested in vitro for antifungal activity against 10 yeasts.
# Procedure, shortened: (§1)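 Agar dilution on Kimmig's agar with 0.5% glycerol; ATCC or clinical isolates, inocula at 10⁵ cfu/mL. Drugs from 800 μg/mL stock in 50% ethanol, 2-fold serial dilutions 80 to 0.03 μg/mL in plates. Incubated 25 °C, 48 h for yeasts, 120 h for filamentous fungi. Value is geometric mean of MICs (μg/mL); >80 taken as 160, ≤0.03 as 0.03.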
# [2] = The compound was tested in vitro for antifungal activity against 6 filamentous fungi.; procedure, shortened: as §1
# Candida albicans [3] = assay: In vivo antifungal activity against murine candidosis model after peroral administration with 1 mg/kg at various time intervals. (percent protection for 100% mortality with untreated group); settings: route oral
# Procedure, shortened: (§2)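 Male mice, groups of 10, infected iv with 0.2 mL Candida albicans at (2–8) × 10⁷ cfu/mL. Oral suspension in 1% Tween + 0.2% carboxymethylcellulose in water, given 1, 4 and 24 h post-infection; vehicle controls and a fluconazole group at the same dose. Survival scored on days 1, 2, 3, 5, 7, 9, reported as % surviving on the day untreated, or fluconazole-treated, mortality reached 100%.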
# Candida albicans [4] = assay: In vivo antifungal activity against murine candidosis model after peroral administration with 1 mg/kg at various time intervals. (percent protection for 100% mortality with fluconazole-treated group.); settings: route oral; procedure, shortened: as §2
# Candida albicans [5] = assay: In vivo antifungal activity against murine candidosis model after peroral administration with 0.5 mg/kg at various time intervals. (percent protection for 100% mortality with fluconazole-treated group.); settings: route oral; procedure, shortened: as §2
# Candida albicans [6] = assay: In vivo antifungal activity against murine candidosis model after peroral administration with 0.5 mg/kg at various time intervals. (percent protection for 100% mortality with untreated group); settings: route oral; procedure, shortened: as §2
Compound,MIC [1] [mg/L],MIC [2] [mg/L],Protection (Candida albicans [3]) [%],Protection (Candida albicans [4]) [%],Protection (Candida albicans [5]) [%],Protection (Candida albicans [6]) [%]
Cc1c(C(=O)N[C@H](C)[C@](O)(Cn2cncn2)c2ccc(F)cc2F)cnn1-c1ccccc1Cl,11,> 80,0,0,–,–
C[C@@H](NC(=O)c1cnn(-c2ccc(Cl)cc2)c1C(F)(F)F)[C@](O)(Cn1cncn1)c1ccc(F)cc1F,1.2,7.1,100,50,–,–
Cc1c(C(=O)N[C@H](C)[C@](O)(Cn2cncn2)c2ccc(F)cc2F)cnc2cc(-c3ccc(Cl)cc3)nn12,1.4,6.3,100,0,–,–
CC(C)c1c(C(=O)N[C@H](C)[C@](O)(Cn2cncn2)c2ccc(F)cc2F)cnn1-c1ccc(Cl)cc1,3.3,> 80,60,0,–,–
CC(=O)ONC(=N)c1ccc(-c2cc3ncn([C@H](C)[C@](O)(Cn4cncn4)c4ccc(F)cc4F)c(=O)c3s2)cc1,3.7,36,60,0,–,–
C[C@@H](n1cnc2cc(-c3ccc(S(C)(=O)=O)cc3)sc2c1=O)[C@](O)(Cn1cncn1)c1ccc(F)cc1F,2.3,> 80,40,0,–,–
CSc1ccc(-c2cc3ncn([C@H](C)[C@](O)(Cn4cncn4)c4ccc(F)cc4F)c(=O)c3s2)cc1,5.5,> 80,30,0,–,–
CCCc1c(C(=O)N[C@H](C)[C@](O)(Cn2cncn2)c2ccc(F)cc2F)cnn1-c1ccc(Cl)cc1,1.9,36,100,0,–,–
Cc1c(C(=O)N[C@H](C)[C@](O)(Cn2cncn2)c2ccc(F)cc2F)cnn1-c1ccc(Br)cc1,2,13,100,50,–,–
C[C@@H](n1cnc2cc(-c3ccc([N+](=O)[O-])cc3)sc2c1=O)[C@](O)(Cn1cncn1)c1ccc(F)cc1F,5.9,> 80,100,90,–,–
Cc1cc2ncc(C(=O)N[C@H](C)[C@](O)(Cn3cncn3)c3ccc(F)cc3F)c(C)n2n1,70,> 80,20,0,–,–
C[C@@H](n1cnc2cc(-c3ccc(C(N)=O)cc3)sc2c1=O)[C@](O)(Cn1cncn1)c1ccc(F)cc1F,1.3,45,100,20,–,–
Cc1c(C(=O)N[C@H](C)[C@](O)(Cn2cncn2)c2ccc(F)cc2F)cnn1-c1c(Cl)cccc1Cl,21,> 80,0,0,–,–
C[C@@H](NC(=O)c1cnn(-c2ccc(Cl)cc2)c1C(C)(C)C)[C@](O)(Cn1cncn1)c1ccc(F)cc1F,4.6,> 80,0,0,–,–
C[C@@H](n1cnc2cc(-c3ccc(C(=N)NO)cc3)sc2c1=O)[C@](O)(Cn1cncn1)c1ccc(F)cc1F,2.4,> 80,90,0,–,–
Cc1c(C(=O)N[C@H](C)[C@](O)(Cn2cncn2)c2ccc(F)cc2F)cnn1-c1ccc(C(F)(F)F)cc1,1.7,13,100,80,–,–
C[C@@H](n1cnc2cc(-c3ccc(F)cc3)sc2c1=O)[C@](O)(Cn1cncn1)c1ccc(F)cc1F,0.4,2.2,100,100,–,–

Compound,MIC [1] [mg/L],MIC [2] [mg/L],Protection (Candida albicans [3]) [%],Protection (Candida albicans [4]) [%],Protection (Candida albicans [5]) [%],Protection (Candida albicans [6]) [%]
Cc1c(C(=O)N[C@H](C)[C@](O)(Cn2cncn2)c2ccc(F)cc2F)cnn1-c1ccc(F)cc1F,5.3,63,0,0,–,–
C[C@@H](NC(=O)c1cnn(-c2ccc(Cl)cc2)c1C1CC1)[C@](O)(Cn1cncn1)c1ccc(F)cc1F,1.8,> 80,100,0,–,–
Cc1c(C(=O)N[C@H](C)[C@](O)(Cn2cncn2)c2ccc(F)cc2F)cnn1-c1ccc(Cl)cc1,1.8,16,80,60,–,–
COc1ccc(-n2ncc(C(=O)N[C@H](C)[C@](O)(Cn3cncn3)c3ccc(F)cc3F)c2C)cc1,6.1,23,0,0,–,–
Cc1c(C(=O)N[C@H](C)[C@](O)(Cn2cncn2)c2ccc(F)cc2F)cnn1-c1cc(Cl)cc(Cl)c1,19,> 80,20,0,–,–
C[C@@H](NC(=O)c1cnn(-c2ccc(C(F)(F)F)cc2)c1C(F)(F)F)[C@](O)(Cn1cncn1)c1ccc(F)cc1F,1.8,13,60,0,–,–
C[C@@H](n1cnc2cc(-c3ccc(C4=NCCO4)cc3)sc2c1=O)[C@](O)(Cn1cncn1)c1ccc(F)cc1F,1.9,> 80,100,20,–,–
Cc1nn(-c2ccc(Cl)cc2)c(C)c1C(=O)N[C@H](C)[C@](O)(Cn1cncn1)c1ccc(F)cc1F,1.5,8.9,90,20,–,–
Cc1c(C(=O)N[C@H](C)[C@](O)(Cn2cncn2)c2ccc(F)cc2F)cnn1-c1cccc(C(F)(F)F)c1,4.6,20,100,0,–,–
C[C@@H](NC(=O)c1cnn(-c2ccc(Cl)cc2)c1N)[C@](O)(Cn1cncn1)c1ccc(F)cc1F,2.7,45,80,0,–,–
Cc1nc(-c2ccc(OCC(F)(F)C(F)F)cc2)sc1C(=O)N[C@H](C)[C@](O)(Cn1cncn1)c1ccc(F)cc1F,1.3,2.2,–,–,0,100
C[C@@H](NC(=O)c1sc(-c2ccc(C(F)(F)F)cc2)nc1C(F)(F)F)[C@](O)(Cn1cncn1)c1ccc(F)cc1F,1.6,17,–,–,<20,90
Cc1c(S(=O)(=O)c2ccc(Cl)cc2)csc1C(=O)N[C@H](C)[C@](O)(Cn1cncn1)c1ccc(F)cc1F,1.6,11,70,0,–,–
Cc1c(C(=O)N[C@H](C)[C@](O)(Cn2cncn2)c2ccc(F)cc2F)cnn1-c1ccc(OC(F)(F)F)cc1,2.6,5.6,100,80,–,–
C[C@@H](NC(=O)c1cnn(-c2ccc(Cl)cc2)c1)[C@](O)(Cn1cncn1)c1ccc(F)cc1F,1.9,> 80,100,50,–,–
Cc1nc(-c2ccc(C(N)=O)cc2)sc1C(=O)N[C@H](C)[C@](O)(Cn1cncn1)c1ccc(F)cc1F,20,> 80,–,–,0,0
C[C@@H](NC(=O)c1ccc(-c2ccc(Cl)cc2)o1)[C@](O)(Cn1cncn1)c1ccc(F)cc1F,1.5,> 80,–,–,0,0
